From ChEMBL document CHEMBL1152964, “Bicyclic cyanothiazolidines as novel dipeptidyl peptidase 4 inhibitors” (Bioorg Med Chem Lett, 2009)

Target: T1, Prolyl endopeptidase FAP (Homo sapiens, UniProt Q12884)
T1 sequence (Q12884 whole entry): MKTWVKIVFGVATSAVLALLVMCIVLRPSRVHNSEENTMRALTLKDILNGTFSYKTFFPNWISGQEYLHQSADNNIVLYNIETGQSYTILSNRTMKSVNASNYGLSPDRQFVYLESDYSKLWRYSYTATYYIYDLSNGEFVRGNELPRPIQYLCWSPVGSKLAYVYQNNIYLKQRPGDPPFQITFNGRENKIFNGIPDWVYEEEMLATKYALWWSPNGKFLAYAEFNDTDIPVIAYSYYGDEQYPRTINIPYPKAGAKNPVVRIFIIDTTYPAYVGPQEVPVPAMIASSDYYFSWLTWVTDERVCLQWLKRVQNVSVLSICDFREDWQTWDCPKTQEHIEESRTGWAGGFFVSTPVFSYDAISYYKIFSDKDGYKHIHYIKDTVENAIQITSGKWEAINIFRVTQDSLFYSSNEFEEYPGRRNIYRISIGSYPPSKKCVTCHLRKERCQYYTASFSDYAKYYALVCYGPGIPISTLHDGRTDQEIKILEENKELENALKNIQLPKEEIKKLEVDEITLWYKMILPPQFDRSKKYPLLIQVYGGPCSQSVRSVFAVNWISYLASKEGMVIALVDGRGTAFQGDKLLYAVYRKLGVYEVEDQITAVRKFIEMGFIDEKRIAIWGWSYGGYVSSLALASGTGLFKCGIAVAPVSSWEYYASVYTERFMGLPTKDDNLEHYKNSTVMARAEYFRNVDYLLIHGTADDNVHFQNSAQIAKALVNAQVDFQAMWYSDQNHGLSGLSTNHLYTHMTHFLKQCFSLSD
Assay: Inhibition of human recombinant FAP expressed in Sf9 cells by fluorescence assay
Summary of the method: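 Recombinant human FAP, His-tagged, expressed in infected insect cells grown 48 h and purified by His-tag column. Enzyme preincubated with inhibitor (0.5 nM to 50 µM; dissolved in DMSO or 50 mM glycine pH 3.0) 10 min at 27 °C in 25 mM Tris pH 8. Ala-Pro AMC substrate was then added and AMC release read at ex 360/em 460 nm. IC50 was fitted by nonlinear regression.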

**Q.** For `CC[C@H](C)[C@@]1(N)C[C@@H]2SC[C@@H](C#N)N2C1=O`, which IC50 is on record?
**A.** The IC50 was over 10 µM.

**Q.** `N#C[C@@H]1CS[C@H]2C[C@](N)(Cc3ccccc3)C(=O)N12` was tested. Which IC50 did it give?
**A.** The IC50 was over 10 µM.

**Q.** For `N#C[C@@H]1CS[C@H]2C[C@](N)(c3ccc(F)cc3)C(=O)N12`, which IC50 is on record?
**A.** The IC50 was over 10 µM.

**Q.** How did the IC50 turn out when `N#C[C@@H]1CS[C@H]2C[C@](N)(c3ccccc3)C(=O)N12` was run?
**A.** Its IC50 is over 10 µM.

**Q.** With `N#C[C@@H]1CS[C@H]2C[C@](N)(CCc3ccccc3)C(=O)N12` as the compound, how does the IC50 read?
**A.** Its IC50 is over 10 µM.

**Q.** Which IC50 does the source give for `N#C[C@@H]1CS[C@H]2C[C@](N)(C3CCCC3)C(=O)N12` here?
**A.** The IC50 was over 10 µM.

**Q.** Which IC50 does the source give for `CC[C@@]1(N)C[C@@H]2SC[C@@H](C#N)N2C1=O` here?
**A.** Its IC50 is over 10 µM.

**Q.** Which IC50 does the source give for `N#C[C@@H]1CS[C@H]2C[C@](N)(CC3CCCCC3)C(=O)N12` here?
**A.** The IC50 was over 10 µM.

**Q.** How did the IC50 turn out when `CC(C)C[C@@]1(N)C[C@@H]2SC[C@@H](C#N)N2C1=O` was run?
**A.** The IC50 was over 10 µM.

**Q.** Which IC50 does the source give for `N#C[C@@H]1CS[C@H]2C[C@](N)(C3CCCCC3)C(=O)N12` here?
**A.** Its IC50 is over 10 µM.

**Q.** For `CC(C)[C@@]1(N)C[C@@H]2SC[C@@H](C#N)N2C1=O`, which IC50 is on record?
**A.** Its IC50 is over 10 µM.

Target: Dipeptidyl peptidase 4 (Homo sapiens, UniProt P27487)
Assay: Inhibition of human recombinant DPP4 by fluorescence assay

Sequence of Dipeptidyl peptidase 4 (P27487 whole entry): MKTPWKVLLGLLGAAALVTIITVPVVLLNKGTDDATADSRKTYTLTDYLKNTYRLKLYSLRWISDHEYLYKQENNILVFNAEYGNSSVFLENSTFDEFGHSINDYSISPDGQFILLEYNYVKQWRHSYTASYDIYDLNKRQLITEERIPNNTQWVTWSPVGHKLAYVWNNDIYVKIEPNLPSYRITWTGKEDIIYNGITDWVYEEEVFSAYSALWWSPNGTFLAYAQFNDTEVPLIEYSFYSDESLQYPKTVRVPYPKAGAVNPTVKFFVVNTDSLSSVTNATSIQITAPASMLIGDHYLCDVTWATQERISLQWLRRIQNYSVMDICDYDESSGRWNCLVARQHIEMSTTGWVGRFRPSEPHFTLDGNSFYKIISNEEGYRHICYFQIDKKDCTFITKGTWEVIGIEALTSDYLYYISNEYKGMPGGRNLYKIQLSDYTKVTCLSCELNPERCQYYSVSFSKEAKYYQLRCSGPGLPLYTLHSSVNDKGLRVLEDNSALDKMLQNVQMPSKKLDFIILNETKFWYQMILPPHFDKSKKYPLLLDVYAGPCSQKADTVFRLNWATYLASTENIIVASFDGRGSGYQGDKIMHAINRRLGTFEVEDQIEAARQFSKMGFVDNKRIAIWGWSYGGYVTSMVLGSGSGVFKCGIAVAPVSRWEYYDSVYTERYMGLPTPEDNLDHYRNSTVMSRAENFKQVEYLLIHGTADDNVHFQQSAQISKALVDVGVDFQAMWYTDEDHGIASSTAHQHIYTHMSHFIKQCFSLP

**Q.** For `N#C[C@@H]1CS[C@H]2C[C@@H](NCCc3ccccc3)C(=O)N12`, which IC50 is on record?
**A.** Its IC50 is over 16 µM.

**Q.** `N#C[C@@H]1CS[C@H]2CC[C@@H](N)C(=O)N12` was tested. Which IC50 did it give?
**A.** Its IC50 is over 1.6 µM.

**Q.** Which IC50 does the source give for `N#C[C@@H]1CS[C@H]2C[C@@H](NC3CCCC3)C(=O)N12` here?
**A.** Its IC50 is over 16 µM.

**Q.** `N#C[C@@H]1CS[C@H]2CC[C@H](N)C(=O)N12` was tested. Which IC50 did it give?
**A.** The IC50 was over 1.6 µM.
